Assay results as given in ChEMBL document CHEMBL4351017, “Selenocoumarins as new multitarget antiproliferative agents: Synthesis, biological evaluation and in silico calculations” (Eur J Med Chem, 2019).
Calls of active or inactive are those of the source. The rule behind the calls is not given here.

Assays:
hTERT-BJ = test: (§1) Cytotoxicity against human hTERT-BJ cells assessed as growth inhibition measured after 48 hrs by sulforhodamine B assay; assay type: cell-based; settings: htert-bj, 48 h
Summary of the method: (§2)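 NCI protocol with minor modifications. Human tumour lines or fibroblasts in RPMI 1640 with 1 mM glutamine, 5% FBS and antibiotics, 37 °C, 5% CO2, low passage. DMSO stocks at 40 mM. Cells exposed for 48 h to serial decimal dilutions, 0.001–100 µM. GI50 in µM from at least two independent experiments, with SD.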

A549 = test: Antiproliferative activity against human A549 cells assessed as growth inhibition measured after 48 hrs by sulforhodamine B assay; assay type: functional; settings: A549, 48 h
Summary of the method: (§3)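 NCI protocol with minor modifications. DMSO stocks at 40 mM. Cells exposed for 48 h to serial decimal dilutions, 0.001–100 µM. GI50 in µM from at least two independent experiments, with SD.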

HBL-100 = test: Antiproliferative activity against human HBL100 cells assessed as growth inhibition measured after 48 hrs by sulforhodamine B assay; assay type: functional; settings: HBL-100, 48 h; summary of the method: as §3
HeLa [1] = test: Antiproliferative activity against human HeLa cells assessed as growth inhibition measured after 48 hrs by sulforhodamine B assay; assay type: functional; summary of the method: as §3
T47D [2] = test: Antiproliferative activity against human T47D cells assessed as growth inhibition measured after 48 hrs by sulforhodamine B assay; assay type: functional; summary of the method: as §3
WiDr [3] = test: Antiproliferative activity against human WiDr cells assessed as growth inhibition measured after 48 hrs by sulforhodamine B assay; assay type: functional; summary of the method: as §3
[4] = as §1; assay type: cell-based; settings: hTERT-BJ cells; summary of the method: as §2
SW1573 [5] = test: Antiproliferative activity against human SW1573 cells incubated for 48 hrs in presence of P-gp and CYP3A4/5 inhibitor verapamil by sulforhodamine B assay; assay type: functional; settings: SW1573, 48 h
Summary of the method: (§4)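 Wild-type and P-gp-overexpressing SW1573 cells were grown in RPMI 1640 with 1 mM glutamine, 5% FBS and antibiotics at 37 °C. Cells were exposed for 48 h to serial decimal dilutions, 0.001–100 µM, with or without 10 µM verapamil. GI50 values come from at least two independent experiments, with SD.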

SW1573 [6] = test: Antiproliferative activity against human SW1573 cells over-expressing P-gp incubated for 48 hrs in presence of P-gp and CYP3A4/5 inhibitor verapamil by sulforhodamine B assay; assay type: functional; settings: SW1573, 48 h; summary of the method: as §4
SW1573 [7] = test: (§5) Resistance factor, ratio of GI50 for antiproliferative activity against human SW1573 cells over-expressing P-gp incubated for 48 hrs in presence of P-gp and CYP3A4/5 inhibitor verapamil by sulforhodamine assay to GI50 for antiproliferative activity against human SW1573 cells incubated for 48 hrs in presence of P-gp and CYP3A4/5 inhibitor verapamil by sulforhodamine B assay; assay type: functional
Summary of the method: (§6)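 Resistance factor: GI50 in SW1573/PGP divided by GI50 in wild-type SW1573. Both came from 48 h exposure, with or without 10 µM verapamil. GI50 values are from at least two independent experiments.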

HeLa [8] = test: Anticancer activity against human HeLa cells assessed as increase in ROS production at 1 uM measured after 48 hrs by ROS-GloTM H2O2 assay; assay type: functional, cell-based
Summary of the method: (§7)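 HeLa cells in RPMI 1640 with 1 mM glutamine, 5% FBS and antibiotics, 37 °C, 5% CO2. Exposed to compound at 1 or 10 µM for 48 h. ROS (H2O2) read with a non-lytic, HRP-free luminescent kit per the manufacturer.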

SW1573 [9] = test: Antiproliferative activity against human SW1573 cells incubated for 48 hrs in absence of P-gp and CYP3A4/5 inhibitor verapamil by sulforhodamine B assay; assay type: functional; settings: SW1573, 48 h; summary of the method: as §4
SW1573 [10] = test: Antiproliferative activity against human SW1573 cells over-expressing P-gp incubated for 48 hrs in absence of P-gp and CYP3A4/5 inhibitor verapamil by sulforhodamine B assay; assay type: functional; settings: SW1573, 48 h; summary of the method: as §4
SW1573 [11] = test: as §5, with “hrs in absence of P-gp” for “hrs in presence of P-gp”, “by sulforhodamine B assay to” for “by sulforhodamine assay to”; assay type: functional; summary of the method: as §6
T47D [12] = test: Potency index, ratio of GI50 for CDDP to test compound GI50 for antiproliferative activity against human T47D cells; assay type: functional
WiDr [13] = test: Potency index, ratio of GI50 for CDDP to test compound GI50 for antiproliferative activity against human WiDr cells; assay type: functional
[14] = molecular target: T1, Histone deacetylase 8 (Homo sapiens) (UniProt Q9BY41); test: Potency index, ratio of inhibition activity of trichostatin to inhibition activity of compound HDAC8 (unknown origin)
T1 sequence (whole entry): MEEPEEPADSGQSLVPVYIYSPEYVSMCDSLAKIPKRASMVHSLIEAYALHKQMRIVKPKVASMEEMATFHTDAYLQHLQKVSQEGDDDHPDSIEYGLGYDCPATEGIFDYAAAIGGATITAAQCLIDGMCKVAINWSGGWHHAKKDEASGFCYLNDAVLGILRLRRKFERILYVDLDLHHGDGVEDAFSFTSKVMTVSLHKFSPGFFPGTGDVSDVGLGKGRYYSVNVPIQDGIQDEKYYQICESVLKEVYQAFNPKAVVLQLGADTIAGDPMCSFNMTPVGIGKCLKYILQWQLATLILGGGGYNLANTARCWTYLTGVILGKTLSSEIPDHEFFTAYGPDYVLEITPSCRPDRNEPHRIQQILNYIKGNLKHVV

HeLa [15] = test: Anticancer activity against human HeLa cells assessed as increase in ROS production at 10 uM measured after 48 hrs by ROS-GloTM H2O2 assay; assay type: functional, cell-based; summary of the method: as §7

Ratio [14] | Compound | GI50 (hTERT-BJ) | GI50 (A549) | GI50 (HBL-100) | GI50 (HeLa [1]) | GI50 (T47D [2]) | GI50 (WiDr [3]) | GI50 at 48 h [4] | GI50 (SW1573 [5]) | GI50 (SW1573 [6]) | RatioGI50 (SW1573 [7]) | Activity (HeLa [8]) | GI50 (SW1573 [9]) | GI50 (SW1573 [10]) | RatioGI50 (SW1573 [11]) | RatioGI50 (T47D [12]) | RatioGI50 (WiDr [13]) | Activity (HeLa [15])
– | CCCCOC(=[Se])Nc1ccc2c(C)cc(=O)oc2c1 | Nd(Insoluble) | – | – | – | – | – | – | – | – | – | – | – | – | – | – | – | –
– | Cc1cc(=O)oc2cc(NC(=[Se])Nc3ccc(Br)cc3)ccc12 | – | 2.7 µM | 2.2 µM | 2.2 µM | 2.8 µM | 3.5 µM | 4.4 µM | 16 µM | 16 µM | 1 | Active | 11 µM | 9.6 µM | 0.9 | <=6 | <=6 | –
1.65 | Cc1cc(=O)oc2cc(NC(=[Se])Nc3ccc4c(C)cc(=O)oc4c3)ccc12 | – | 3.2 µM | 3.5 µM | 2.9 µM | 3.6 µM | 4.5 µM | 4.9 µM | 9 µM | 21 µM | 2.3 | Active | 4.5 µM | 55 µM | 12 | <=6 | <=6 | –
– | Cc1cc(=O)oc2cc(NC(=[Se])Nc3ccccc3)ccc12 | – | 28 µM | 28 µM | 24 µM | 24 µM | 34 µM | > 100 µM | 25 µM | 21 µM | 0.8 | – | 23 µM | 21 µM | 0.9 | – | – | Active
– | COc1ccc(NC(=[Se])Nc2ccc3c(C)cc(=O)oc3c2)cc1 | – | 28 µM | 38 µM | 35 µM | 33 µM | 23 µM | > 100 µM | 10 µM | 25 µM | 2.5 | – | 14 µM | 24 µM | 1.7 | – | – | Active
– | Cc1cc(=O)oc2cc(NC(=[Se])Nc3ccc(C(F)(F)F)cc3)ccc12 | – | 8.6 µM | 13 µM | 21 µM | 8.7 µM | 6 µM | 32 µM | 26 µM | 22 µM | 0.9 | – | 20 µM | 24 µM | 1.2 | – | – | Active
– | CCOC(=[Se])Nc1ccc2c(C)cc(=O)oc2c1 | – | > 100 µM | > 100 µM | > 100 µM | > 100 µM | > 100 µM | – | – | – | – | – | – | – | – | – | – | –
